MrgX1 agonist – agonists of human MrgX1 receptor; Q96LB2; MrgX1-HEK293 cells, Fluo-4 calcium fluorescence, agonist mode; hits give high values; B-score at 10 µM; 0.44% of 310,000 active;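 active = calcium response B-score plate-corrected fluorescence ratio at least 3 library SD, with starting fluorescence B-score inside 5 SD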
Target sequence (Q96LB2 whole entry, looked up): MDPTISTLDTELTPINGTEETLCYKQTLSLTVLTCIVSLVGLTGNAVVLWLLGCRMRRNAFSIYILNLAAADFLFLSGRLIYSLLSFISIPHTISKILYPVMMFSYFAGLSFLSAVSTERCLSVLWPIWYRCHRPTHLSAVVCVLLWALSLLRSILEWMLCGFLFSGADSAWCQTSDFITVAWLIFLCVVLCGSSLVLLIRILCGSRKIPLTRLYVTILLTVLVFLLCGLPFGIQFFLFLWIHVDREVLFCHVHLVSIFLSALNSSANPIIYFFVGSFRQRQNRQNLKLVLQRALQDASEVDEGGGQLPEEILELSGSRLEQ
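Material: MrgX1-expressing HEK293 cells / Dosing: compound as first of three additions / Incubation: overnight seeding, then 1 h dark dye loading / Signal: Fluo-4 NW calcium fluorescence / Evaluation: B-scored fluorescence response ratio / Benchmarks: positive and negative control wells on each plate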
MrgX1 antagonist – human MrgX1 receptor antagonism, primary screen; 1.3% of 310,000 active; B-score at 10 µM; MRGX1-HEK293 calcium flux, Fluo-4, BAM8-22 antagonism; hits give low values;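 active = calcium-response B-score plate-corrected more than 3 library SD below zero, starting fluorescence within 5 deviations, no agonist response on first addition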;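 also: peak minus trough fluorescence over baseline after final BAM8-22 challenge near maximal dose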
RGS4 block – inhibitors of human RGS4; B-score at 10 µM; 0.45% of 310,000 active; P49798; HEK293 M3R/RGS4 inducible, Fluo-4 calcium flux; hits give high values; triggered by carbachol at its EC20;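 active = B-score, a plate-corrected calcium signal, over three deviations above library mean, with baseline fluorescence within five deviations of library mean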;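 also: RGS4 expression induced by doxycycline in cells with stable M3 receptor; B-score is computed from the integrated fluorescence ratio over baseline after carbachol; higher B-score means a larger calcium signal and so more RGS4 inhibition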
MrgX1 PAM – human MrgX1 positive allosteric modulation, primary screen; MrgX1-HEK293, Fluo-4 calcium flux, FDSS; hits give high values; 0.63% of 310,000 active; AID 588675; B-score at 10 µM; Q96LB2;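 active = plate-corrected calcium response at least 3 library SD above typical, normal starting fluorescence, not activating the receptor alone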;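 also: compound read alongside a low EC10 to EC30 dose of BAM8-22 agonist; peak minus trough fluorescence over baseline measured at the second addition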
RGS4 pot – RGS4 potentiation or activation | 0.92% of 310,000 active | HEK293 M3R/inducible RGS4, carbachol calcium flux Fluo4; hits give low values | AID 463111 | B-score at 10 µM;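 active = B-score of the integrated calcium signal more than 4 SD below the library mean, with starting fluorescence not abnormally high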;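 also: negative B-score means reduced calcium response which marks RGS4 activation or potentiation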
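Test system: HEK293 cells with stable M3R and inducible RGS4; also added: carbachol at ECmax as muscarinic agonist stimulus; schedule: dye loading 30 min 37 °C, buffer rest 30 min RT; technique: kinetic calcium fluorescence imaging with Fluo4-AM dye, 2 µM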
* marks the source's active call; other numbers are inactive results; i = inactive; · = not tested or not shown. In the library only some 3.5% were active in any assay of this set; here they are far more common.

SMILES	MrgX1 agonist	MrgX1 antagonist	RGS4 block	MrgX1 PAM	RGS4 pot
CC(C)CCn1c(=O)c2ccccc2n2c(CCC(=O)NCC3CCCO3)nnc12 (centres undefined)	i	i	i	i	i
C#CCOCCOCCOCCNc1nc(N2CCN(C(=O)CCCCCCCCCCNC(=O)[C@@H](CCSC)n3cc(CCO)nn3)CC2)nc(N2CCN(C(=O)CCCCCCCCCCNC(=O)[C@H]([C@@H](C)CC)n3cc(CCCCCN)nn3)CC2)n1	i	i	·	14.7*	·
CC(C)C(=O)NC(=S)Nc1ccc(S(=O)(=O)NC2CCCCC2)cc1	i	i	i	i	i
Cc1ccc(C2(c3ccc(C)cc3)CC2C(=O)Nc2ccc([N+](=O)[O-])cc2O)cc1 (centres undefined)	i	-4.52*	i	i	i
Cn1c(-c2ccccn2)[n+](C)c2ccccc21	i	i	i	i	i
O=C(c1ccc(S(=O)(=O)N2CCCC2)cc1)N1CCCCC1	i	i	i	i	i
CC(=O)OCC1=C(C(=O)O)N2C(=O)C(NC(=O)C(C)Cn3nc(C)c(Cl)c3C)C2SC1 (centres undefined)	i	i	i	i	-7.08*
COc1cc(C2C(C#N)=C(N)OC3=C2C(=O)CC(C)(C)C3)c([N+](=O)[O-])cc1OC (centres undefined)	29.2*	i	i	i	i
O=C(NCC1CCCO1)/C(=C/c1ccccc1)NC(=O)c1ccccc1 (centres undefined)	i	i	i	i	i
CCOC(=O)c1sc(NC(=O)CSc2nnnn2-c2ccccc2)nc1C	i	i	i	i	i
CCCCn1nc(NS(=O)(=O)c2cccc3nonc23)c2cc3cccc(C)c3nc21	i	i	i	7.08*	i
COc1ccc(N(C)C(=O)c2ccc3c(Cl)c4c(nc3c2)CCCC4)c(OC)c1	i	i	i	i	-7.08*
O=C(NCCO)Nc1ccc2nc(-c3ccco3)c(-c3ccco3)nc2c1	28.1*	i	·	i	·
O=C(N/N=C/c1ccccn1)c1[nH]c2ccc([N+](=O)[O-])cc2c1-c1ccccc1	i	-5.14*	i	i	i
CC(Oc1ccc2cc(-c3ccccc3)c(=O)oc2c1)C(=O)NCC1CCC(C(=O)O)CC1 (centres undefined)	i	i	i	i	i
CC(=C/C(=O)O)/C(=C\c1ccc(Br)o1)C(=O)O	i	i	i	i	i
CCNC(=S)N/N=C/c1ccc(OCc2ccc(C(=O)OC)cc2)cc1	i	-4.68*	i	i	i
CN1CCN(CCCOc2ccc(-c3ccccc3)cc2)CC1	i	i	i	i	-9.3*
C=CCN1C(=O)[C@@H]2Cc3c([nH]c4ccccc34)C(c3ccc(O)cc3)N2C1=S (some centres undefined)	i	-5.31*	i	i	i
O=C(Nc1c(Cl)cccc1Cl)c1cc(=O)n(Cc2ccccc2)c(=O)[nH]1	i	i	i	i	i
Cn1ccnc1C1CCCCN1Cc1nc(Cc2ccccc2F)no1 (centres undefined)	i	i	i	i	i
Cc1ccc2nc(Cl)c3nnnn3c2c1	i	i	i	8.74*	i
CC(=O)NC(=S)NNC(=O)C(c1ccccc1)c1ccccc1	i	i	i	12.1*	i
O=c1c(Cl)c(N2CCOCC2)cnn1-c1nc2ccccc2[nH]1	i	-7.07*	i	i	i
Nc1nc(-c2ccc(Br)cc2)cs1	i	i	i	i	i
SMILES	MrgX1 agonist	MrgX1 antagonist	RGS4 block	MrgX1 PAM	RGS4 pot
Cc1c(Br)c([N+](=O)[O-])nn1CC(=O)NCc1cccs1	i	-4.8*	i	i	i
Cc1sc2ncnc(N3CCC(C(=O)NNC(=O)COc4ccccc4Cl)CC3)c2c1C	i	-6.97*	i	i	-8.04*
CCOCCCNC(=O)c1ccc2c(=O)n(CCCOCC)c(=S)[nH]c2c1	i	i	i	12.9*	i
CCn1c(Cc2cccs2)nnc1SCC(=O)NC1CC1	i	i	i	i	i
CCOC(=O)Nc1ccc2c(c1)N(C(=O)CCN(CC)CC)c1ccccc1CC2	i	i	i	i	i
NNC(=O)c1[nH]c2ccc([N+](=O)[O-])cc2c1-c1ccccc1	i	i	i	i	i

Bioassay records (PubChem)
